Outcome and inhibition data for 1 compound are collected here from PubChem BioAssay AID602485 (The Scripps Research Institute Molecular Screening Center, 2012).

Test [1] in a line: ABHD10 inhibition in dosed mice, late-stage follow-up, in vivo study for PME-1 inhibitor project, gel-based competitive ABPP, fluorescence, mouse heart (AID 602485). The settings on record: C57BL/6 mice i.p., heart proteome, FP-Rh gel ABPP; anti-targets at any tested dose. The essentials:
(§1)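 System: C57BL/6 mouse heart soluble proteome / Reagent: FP-Rh activity-based probe, 1 µM final / Timing: 6 h in vivo exposure, probe labelling 30 min at 25 °C / Signal: in-gel fluorescence after SDS-PAGE / Controls: vehicle-dosed mice as high control, blank gel background as low / Replication: n of 1 per dose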

The target in test [2] is Palmitoyl-protein thioesterase ABHD10, mitochondrial (Mus musculus) (UniProt Q6PE15). The test is described as above. The conditions noted are these: C57BL/6 mice i.p., heart proteome, FP-Rh gel ABPP, stronger effect = higher value. The essentials:
as §1

Calls of active or inactive are those of the source.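 Rule for the calls: active = at least 50% ABHD10 inhibition in mouse heart after 25 mg/kg, and no other enzyme inhibited 50% at any dose; inactive = the rest.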

Palmitoyl-protein thioesterase ABHD10, mitochondrial (Mus musculus), sequence (Q6PE15 whole entry, looked up): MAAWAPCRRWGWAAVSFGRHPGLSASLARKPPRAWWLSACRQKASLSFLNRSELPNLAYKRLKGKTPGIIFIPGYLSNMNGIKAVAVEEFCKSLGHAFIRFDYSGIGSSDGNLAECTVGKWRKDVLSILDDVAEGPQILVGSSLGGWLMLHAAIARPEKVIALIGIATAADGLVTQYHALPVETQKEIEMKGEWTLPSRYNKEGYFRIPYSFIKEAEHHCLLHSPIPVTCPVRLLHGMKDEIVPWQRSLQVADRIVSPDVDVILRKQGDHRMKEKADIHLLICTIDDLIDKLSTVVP

In the case of `CC[C@@]1(c2ccc(C)cc2)C(=O)N(C(=O)OC(C)C)N1C(=O)OC(C)C`, in test [1], the outcome was inactive. The inhibition in test [2] is 99%; in test [2] (inhibition at 6 mg/kg), 10%; in test [2] (inhibition at 13 mg/kg) it was 60%.
